The values below come from ChEMBL document CHEMBL4138262, “Antineoplastic Agents. 606. The Betulastatins” (2018).

What all share (format): functional
Assay [1] deals with SF-268. Description: Growth inhibition of human SF268 cells after 48 hrs by SRB assay. The conditions noted are these: SF-268, 48 h. The method in brief: (§1)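 Cells in RPMI1640 with 5% fetal bovine serum were seeded in 96-well plates and incubated 24 h before serial dilutions of compound were added. After 48 h, plates were TCA-fixed, stained with sulforhodamine B and read on a microplate reader. Five serial dilutions were tested, with optical density in duplicate per end point. GI50 was calculated from optical density as the concentration halving net protein increase.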
For orientation: Sulforhodamine B stains cellular protein and so reports cell mass.

The subject of assay [2] is DU-145. The assay is described as follows: Growth inhibition of human DU145 cells after 48 hrs by SRB assay. The conditions noted are these: DU-145, 48 h. The essentials:
as §1

In assay [3] the test system is BXPC-3. Description: Growth inhibition of human BxPC3 cells after 48 hrs by SRB assay. The conditions noted are these: BXPC-3, 48 h. The method in brief:
as §1

The test system of assay [4] is NCI-H460. Description: Growth inhibition of human NCI-H460 cells after 48 hrs by SRB assay. The conditions noted are these: NCI-H460, 48 h. The essentials:
as §1

Assay [5] has as its system KM-20L2. The assay is described as follows: Growth inhibition of human KM20L2 cells after 48 hrs by SRB assay. The conditions noted are these: KM-20L2, 48 h. The essentials:
as §1

In assay [6] the test system is MCF7. Description: Growth inhibition of human MCF7 cells after 48 hrs by SRB assay. The conditions noted are these: MCF7, 48 h. The method in brief:
as §1

≈ marks a conversion by molar mass, not a printed value.

Regarding `C=C(C)[C@@H]1CC[C@]2(C=O)CC[C@]3(C)[C@H](CC[C@@H]4[C@@]5(C)CC[C@H](OC(C)=O)C(C)(C)[C@@H]5CC[C@]43C)[C@@H]12`, the GI50 in assay [1], in assay [2], in assay [3], in assay [4], in assay [5] and in assay [6] was over 10 µg/mL throughout.

As to `C=C(C)[C@@H]1CC[C@]2(/C=N/O)CC[C@]3(C)[C@H](CC[C@@H]4[C@@]5(C)CC[C@H](OC(C)=O)C(C)(C)[C@@H]5CC[C@]43C)[C@@H]12`, the GI50 – broadly, the concentration giving 50% growth inhibition – in assay [1] was 13.2 µg/mL (≈ 26.5 µM); in assay [2], over 10 µg/mL; in assay [3], 15.5 µg/mL (≈ 31.1 µM); in assay [4] it was 4.1 µg/mL (≈ 8.24 µM); in assay [5] it was 5.1 µg/mL (≈ 10.2 µM); in assay [6] it was 4.5 µg/mL (≈ 9.04 µM).

On to `C=C(C)[C@@H]1CC[C@]2(CO)CC[C@]3(C)[C@H](CC[C@@H]4[C@@]5(C)CC[C@H](O)C(C)(C)[C@@H]5CC[C@]43C)[C@@H]12` [BETULIN], for which the GI50 in assay [1] was over 10 µg/mL; in assay [2], over 10 µg/mL; in assay [3] it was 9.3 µg/mL (≈ 21 µM); in assay [4], 7.4 µg/mL (≈ 16.7 µM); in assay [5] it was over 10 µg/mL; in assay [6] it was over 10 µg/mL.
